# Laboratory results published in ChEMBL document CHEMBL5058577, “EUbOPEN Chemogenomics Library 2 (Multiplex)” (2022).
# System: U2OS
# Test: Multiplex assay against U2OS
# Assay type: toxicity, cell-based
# Conditions: human
# Method in brief: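 Four dyes were applied at seeding to live cells: Hoechst33342, BioTracker Green Microtubule Cytoskeleton Dye, MitoTracker Red and Annexin V Alexa Fluor 680. Imaging after compound addition used a CQ1 microscope at 37°C and 5% CO2. CellPathfinder machine-learning gating then sorted cells into Hoechst high-intensity objects or normal cells, normal cells into healthy, pyknosed or fragmented nuclei, and pyknosed cells into mitotic or apoptotic, with tubulin, mitochondrial-mass and membrane-permeability phenotypes given as per cents of healthy-nucleus cells.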
# [1] = 12 h, 1 µM, compound concentration 1 uM, replicate 1
# [2] = 12 h, 1 µM, compound concentration 1 uM, replicate 2
# [3] = 12 h, 10 µM, compound concentration 10 uM, replicate 1
# [4] = 12 h, 10 µM, compound concentration 10 uM, replicate 2
# [5] = 24 h, 1 µM, compound concentration 1 uM, replicate 1
# [6] = 24 h, 1 µM, compound concentration 1 uM, replicate 2
# [7] = 24 h, 10 µM, compound concentration 10 uM, replicate 1
# [8] = 24 h, 10 µM, compound concentration 10 uM, replicate 2
# [9] = 48 h, 1 µM, compound concentration 1 uM, replicate 1
# [10] = 48 h, 1 µM, compound concentration 1 uM, replicate 2
# [11] = 48 h, 10 µM, compound concentration 10 uM, replicate 1
# [12] = 48 h, 10 µM, compound concentration 10 uM, replicate 2
smiles,measurement,setting,value
O=C(Nc1cc(-c2ccccc2)nn1-c1ccccc1F)c1ccc([N+](=O)[O-])cc1,Population Apoptotic (%),[1],86%
same,Population Fragmented Nuclei (%),[1],25%
same,Population Healthy Nuclei (%),[1],66%
same,Population Hoechst High Intensity Objects (%),[1],4%
same,Population Membrane Permeable-Phenotype (%),[1],10%
same,Population Mitochondria Different-Phenotype (%),[1],4%
same,Population Mitotic Cells (%),[1],13%
same,Population Normal (%),[1],95%
same,Population Pyknosed Nuclei (%),[1],8%
same,Population Tubulin-Different-Phenotype (%),[1],4%
same,Total Cell Count,[1],293
same,Population Apoptotic (%),[2],91%
same,Population Fragmented Nuclei (%),[2],14%
same,Population Healthy Nuclei (%),[2],78%
same,Population Hoechst High Intensity Objects (%),[2],1%
same,Population Membrane Permeable-Phenotype (%),[2],9%
same,Population Mitotic Cells (%),[2],8%
same,Population Normal (%),[2],98%
same,Population Pyknosed Nuclei (%),[2],6%
same,Population Tubulin-Different-Phenotype (%),[2],9%
same,Total Cell Count,[2],182
same,Population Apoptotic (%),[3],66%
same,Population Fragmented Nuclei (%),[3],30%
same,Population Healthy Nuclei (%),[3],60%
same,Population Hoechst High Intensity Objects (%),[3],3%
same,Population Membrane Permeable-Phenotype (%),[3],11%
same,Population Mitochondria Different-Phenotype (%),[3],5%
same,Population Mitotic Cells (%),[3],33%
same,Population Normal (%),[3],96%
same,Population Pyknosed Nuclei (%),[3],9%
same,Population Tubulin-Different-Phenotype (%),[3],7%
same,Total Cell Count,[3],293
same,Population Apoptotic (%),[4],94%
same,Population Fragmented Nuclei (%),[4],12%
same,Population Healthy Nuclei (%),[4],73%
same,Population Hoechst High Intensity Objects (%),[4],0%
same,Population Mitochondria Different-Phenotype (%),[4],8%
same,Population Mitotic Cells (%),[4],5%
same,Population Normal (%),[4],100%
same,Population Pyknosed Nuclei (%),[4],13%
same,Population Tubulin-Different-Phenotype (%),[4],6%
same,Total Cell Count,[4],134
same,Population Apoptotic (%),[5],91%
same,Population Fragmented Nuclei (%),[5],24%
same,Population Healthy Nuclei (%),[5],68%
same,Population Hoechst High Intensity Objects (%),[5],3%
same,Population Membrane Permeable-Phenotype (%),[5],6%
same,Population Mitochondria Different-Phenotype (%),[5],4%
same,Population Mitotic Cells (%),[5],8%
same,Population Normal (%),[5],96%
same,Population Pyknosed Nuclei (%),[5],7%
same,Population Tubulin-Different-Phenotype (%),[5],5%
same,Total Cell Count,[5],342
same,Population Apoptotic (%),[6],100%
same,Population Fragmented Nuclei (%),[6],15%
same,Population Healthy Nuclei (%),[6],76%
same,Population Hoechst High Intensity Objects (%),[6],1%
same,Population Membrane Permeable-Phenotype (%),[6],9%
same,Population Mitochondria Different-Phenotype (%),[6],5%
same,Population Mitotic Cells (%),[6],0%
same,Population Normal (%),[6],98%
same,Population Pyknosed Nuclei (%),[6],8%
same,Population Tubulin-Different-Phenotype (%),[6],6%
same,Total Cell Count,[6],226
same,Population Apoptotic (%),[7],91%
same,Population Fragmented Nuclei (%),[7],25%
same,Population Healthy Nuclei (%),[7],64%
same,Population Hoechst High Intensity Objects (%),[7],1%
same,Population Membrane Permeable-Phenotype (%),[7],7%
same,Population Mitochondria Different-Phenotype (%),[7],3%
same,Population Mitotic Cells (%),[7],8%
same,Population Normal (%),[7],98%
same,Population Pyknosed Nuclei (%),[7],9%
same,Population Tubulin-Different-Phenotype (%),[7],5%
same,Total Cell Count,[7],353
same,Population Apoptotic (%),[8],100%
same,Population Fragmented Nuclei (%),[8],14%
same,Population Healthy Nuclei (%),[8],76%
same,Population Hoechst High Intensity Objects (%),[8],0%
same,Population Membrane Permeable-Phenotype (%),[8],11%
same,Population Mitochondria Different-Phenotype (%),[8],8%
same,Population Mitotic Cells (%),[8],0%
same,Population Normal (%),[8],99%
same,Population Tubulin-Different-Phenotype (%),[8],8%
same,Total Cell Count,[8],164
same,Population Apoptotic (%),[9],89%
same,Population Fragmented Nuclei (%),[9],17%
same,Population Healthy Nuclei (%),[9],73%
same,Population Hoechst High Intensity Objects (%),[9],2%
same,Population Membrane Permeable-Phenotype (%),[9],9%
same,Population Mitochondria Different-Phenotype (%),[9],5%
same,Population Mitotic Cells (%),[9],10%
same,Population Normal (%),[9],97%
same,Population Pyknosed Nuclei (%),[9],8%
same,Population Tubulin-Different-Phenotype (%),[9],5%
same,Total Cell Count,[9],475
same,Population Apoptotic (%),[10],90%
same,Population Fragmented Nuclei (%),[10],12%
same,Population Healthy Nuclei (%),[10],79%
same,Population Hoechst High Intensity Objects (%),[10],1%
same,Population Membrane Permeable-Phenotype (%),[10],6%
same,Population Mitochondria Different-Phenotype (%),[10],4%
same,Population Normal (%),[10],98%
same,Total Cell Count,[10],371
same,Population Apoptotic (%),[11],81%
same,Population Fragmented Nuclei (%),[11],20%
same,Population Healthy Nuclei (%),[11],67%
same,Population Hoechst High Intensity Objects (%),[11],2%
same,Population Membrane Permeable-Phenotype (%),[11],8%
same,Population Mitochondria Different-Phenotype (%),[11],4%
same,Population Mitotic Cells (%),[11],18%
same,Population Normal (%),[11],97%
same,Population Pyknosed Nuclei (%),[11],12%
same,Population Tubulin-Different-Phenotype (%),[11],6%
same,Total Cell Count,[11],445
same,Population Apoptotic (%),[12],89%
same,Population Fragmented Nuclei (%),[12],10%
same,Population Healthy Nuclei (%),[12],76%
same,Population Membrane Permeable-Phenotype (%),[12],11%
same,Population Mitochondria Different-Phenotype (%),[12],8%
same,Population Mitotic Cells (%),[12],10%
same,Population Pyknosed Nuclei (%),[12],13%
same,Population Tubulin-Different-Phenotype (%),[12],8%
same,Total Cell Count,[12],226
COc1c(Nc2ccc(S(C)(=O)=O)nc2C)ncnc1OC1CCN(C(=O)OC(C)C)CC1 [ADP-597],Population Apoptotic (%),[1],82%
same,Population Fragmented Nuclei (%),[1],23%
same,Population Healthy Nuclei (%),[1],68%
same,Population Hoechst High Intensity Objects (%),[1],2%
same,Population Membrane Permeable-Phenotype (%),[1],7%
same,Population Mitochondria Different-Phenotype (%),[1],1%
same,Population Mitotic Cells (%),[1],17%
same,Population Normal (%),[1],97%
same,Population Pyknosed Nuclei (%),[1],8%
same,Population Tubulin-Different-Phenotype (%),[1],5%
same,Total Cell Count,[1],208
same,Population Apoptotic (%),[2],75%
same,Population Fragmented Nuclei (%),[2],13%
same,Population Healthy Nuclei (%),[2],78%
same,Population Hoechst High Intensity Objects (%),[2],3%
same,Population Membrane Permeable-Phenotype (%),[2],11%
same,Population Mitotic Cells (%),[2],25%
same,Population Normal (%),[2],96%
same,Population Tubulin-Different-Phenotype (%),[2],2%
same,Total Cell Count,[2],95
same,Population Apoptotic (%),[3],93%
same,Population Fragmented Nuclei (%),[3],27%
same,Population Healthy Nuclei (%),[3],60%
same,Population Hoechst High Intensity Objects (%),[3],8%
same,Population Membrane Permeable-Phenotype (%),[3],7%
same,Population Mitochondria Different-Phenotype (%),[3],2%
same,Population Mitotic Cells (%),[3],6%
same,Population Normal (%),[3],91%
same,Population Pyknosed Nuclei (%),[3],11%
same,Population Tubulin-Different-Phenotype (%),[3],4%
same,Total Cell Count,[3],266
same,Population Apoptotic (%),[4],85%
same,Population Fragmented Nuclei (%),[4],10%
same,Population Healthy Nuclei (%),[4],77%
same,Population Hoechst High Intensity Objects (%),[4],4%
same,Population Mitochondria Different-Phenotype (%),[4],3%
same,Population Mitotic Cells (%),[4],14%
same,Population Normal (%),[4],95%
same,Population Tubulin-Different-Phenotype (%),[4],1%
same,Total Cell Count,[4],128
same,Population Apoptotic (%),[5],88%
same,Population Fragmented Nuclei (%),[5],24%
same,Population Healthy Nuclei (%),[5],67%
same,Population Hoechst High Intensity Objects (%),[5],3%
same,Population Membrane Permeable-Phenotype (%),[5],7%
same,Population Mitochondria Different-Phenotype (%),[5],3%
same,Population Mitotic Cells (%),[5],11%
same,Population Normal (%),[5],96%
same,Population Pyknosed Nuclei (%),[5],7%
same,Population Tubulin-Different-Phenotype (%),[5],3%
same,Total Cell Count,[5],239
same,Population Apoptotic (%),[6],80%
same,Population Fragmented Nuclei (%),[6],12%
same,Population Healthy Nuclei (%),[6],79%
same,Population Membrane Permeable-Phenotype (%),[6],8%
same,Population Mitotic Cells (%),[6],20%
same,Population Pyknosed Nuclei (%),[6],8%
same,Population Tubulin-Different-Phenotype (%),[6],5%
same,Total Cell Count,[6],129
same,Population Apoptotic (%),[7],88%
same,Population Fragmented Nuclei (%),[7],30%
same,Population Healthy Nuclei (%),[7],61%
same,Population Hoechst High Intensity Objects (%),[7],6%
same,Population Membrane Permeable-Phenotype (%),[7],8%
same,Population Mitochondria Different-Phenotype (%),[7],2%
same,Population Mitotic Cells (%),[7],12%
same,Population Normal (%),[7],93%
same,Population Pyknosed Nuclei (%),[7],8%
same,Population Tubulin-Different-Phenotype (%),[7],4%
same,Total Cell Count,[7],305
same,Population Apoptotic (%),[8],83%
same,Population Fragmented Nuclei (%),[8],11%
same,Population Healthy Nuclei (%),[8],80%
same,Population Hoechst High Intensity Objects (%),[8],5%
same,Population Membrane Permeable-Phenotype (%),[8],6%
same,Population Mitochondria Different-Phenotype (%),[8],4%
same,Population Mitotic Cells (%),[8],16%
same,Population Normal (%),[8],94%
same,Population Tubulin-Different-Phenotype (%),[8],1%
same,Total Cell Count,[8],155
same,Population Apoptotic (%),[9],80%
same,Population Fragmented Nuclei (%),[9],19%
same,Population Healthy Nuclei (%),[9],72%
same,Population Hoechst High Intensity Objects (%),[9],2%
same,Population Membrane Permeable-Phenotype (%),[9],6%
same,Population Mitochondria Different-Phenotype (%),[9],5%
same,Population Mitotic Cells (%),[9],19%
same,Population Normal (%),[9],97%
same,Population Pyknosed Nuclei (%),[9],7%
same,Population Tubulin-Different-Phenotype (%),[9],2%
same,Total Cell Count,[9],339
same,Population Apoptotic (%),[10],81%
same,Population Fragmented Nuclei (%),[10],20%
same,Population Healthy Nuclei (%),[10],67%
same,Population Membrane Permeable-Phenotype (%),[10],5%
same,Population Mitochondria Different-Phenotype (%),[10],4%
same,Population Mitotic Cells (%),[10],18%
same,Population Pyknosed Nuclei (%),[10],12%
same,Total Cell Count,[10],185
same,Population Apoptotic (%),[11],79%
same,Population Fragmented Nuclei (%),[11],24%
same,Population Healthy Nuclei (%),[11],62%
same,Population Hoechst High Intensity Objects (%),[11],6%
same,Population Membrane Permeable-Phenotype (%),[11],6%
same,Population Mitochondria Different-Phenotype (%),[11],4%
same,Population Mitotic Cells (%),[11],20%
same,Population Normal (%),[11],93%
same,Population Pyknosed Nuclei (%),[11],13%
same,Population Tubulin-Different-Phenotype (%),[11],2%
same,Total Cell Count,[11],356
same,Population Apoptotic (%),[12],92%
same,Population Fragmented Nuclei (%),[12],10%
same,Population Healthy Nuclei (%),[12],77%
same,Population Hoechst High Intensity Objects (%),[12],3%
same,Population Membrane Permeable-Phenotype (%),[12],4%
same,Population Mitochondria Different-Phenotype (%),[12],0%
same,Population Mitotic Cells (%),[12],8%
same,Population Normal (%),[12],96%
same,Population Pyknosed Nuclei (%),[12],11%
same,Total Cell Count,[12],223
